Results from ChEMBL document CHEMBL3044914, “Synthesis of novel 12-aryl-8,9,10,12-tetrahydrobenzo[a]xanthene-11-thiones and evaluation of their biocidal effects” (2012).
In brackets after ≈: the same amount, converted by molar mass.

Tests used:
Spodoptera litura [1] = experiment: Insect growth regulatory activity against Spodoptera litura third-instar larvae assessed as growth inhibition index at 0.1% measured after 24 hr post compound treatment by leaf-dip method; format: functional
Spodoptera litura [2] = experiment: Insect growth regulatory activity against Spodoptera litura third-instar larvae assessed as abnormal or dead larva level at 0.1% measured after 24 hr post compound treatment by leaf-dip method; format: functional
Outline: (§1)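 Third-instar larvae were reared on artificial diet, newly moulted and pre-weighed at 30–40 mg. The 0.1% solution was a stock, applied at different concentrations. Leaves on moistened filter paper in Petri dishes were sprayed with the test solution and dried. Ten larvae were placed per dish, in triplicate, with carrier-solvent controls. Larval weight, mortality, pupation, deformed pupae, intermediates, adult emergence and deformed adults were recorded after 24 h.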

[3] = Inhibition of soil urease assessed as urea-N level at 1% compound level measured after 9 hr; conditions: concentration not given here
Outline: (§2)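 Soil from cultivated institute farm fields, 50 g air-dried per beaker, moisture kept daily with distilled water. Compound in acetone added at 1% of applied urea-N (0.1 mg); urea-alone control; completely randomized design, three replicates. 5 g samples taken at 9 and 27 h, extracted with 1 M sodium sulfate containing phenyl mercuric acetate to stop hydrolysis; urea-N estimated.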

Macrophomina phaseolina = experiment: Antifungal activity against Rhizoctonia bataticola by food poison technique; format: functional; conditions: read-out: ED50 (the source's name)
Alternaria porri = experiment: Antifungal activity against Alternaria porri by food poison technique; format: functional; conditions: read-out: ED50 (the source's name)
Fusarium oxysporum = experiment: Antifungal activity against Fusarium oxysporum by food poison technique; format: functional; conditions: read-out: ED50 (the source's name)
Spodoptera litura [4] = experiment: Insect growth regulatory activity against Spodoptera litura third-instar larvae assessed as normal adult level at 0.1% measured after 24 hr post compound treatment by leaf-dip method; format: functional
Athelia rolfsii = experiment: Antifungal activity against Athelia rolfsii by food poison technique; format: functional; conditions: Agroathelia rolfsii; read-out: ED50 (the source's name)
Spodoptera litura [5] = experiment: Insecticidal activity against Spodoptera litura third-instar larvae exposed to 0.1% compound on ventral side of larvae assessed as mortality after 24 hr post compound treatment by contact method; format: functional
Outline: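 Topical treatment of third-instar larvae aged 7 ± 1 day. Each treatment was run in triplicate with solvent as control. Mortality was recorded after 24 h.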

Spodoptera litura [6] = experiment: Insect growth regulatory activity against Spodoptera litura third-instar larvae assessed as mortality at 0.1% measured after 24 hr post compound treatment by leaf-dip method; format: functional; outline: as §1
[7] = Inhibition of soil urease assessed as urea-N level at 1% compound level measured after 27 hr; conditions: concentration not given here; outline: as §2
Spodoptera litura [8] = experiment: Insecticidal activity against Spodoptera litura third-instar larvae fed on 0.1% compound pre-treated castor leaves assessed as mortality after 24 hr post compound treatment by feeding method; format: functional
Outline: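 Castor leaf was dipped for 2 s in a 0.1% solution, air-dried and placed on moist filter paper in 9 cm Petri plates. Third-instar larvae aged 7 ± 1 day were prestarved 4 h and released singly into each plate. There were thirty replications per treatment, with a solvent control. Mortality was scored at 24 h.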

Spodoptera litura [9] = experiment: Insect growth regulatory activity against Spodoptera litura third-instar larvae assessed as abnormal pupa or dead pupa level at 0.1% measured after 24 hr post compound treatment by leaf-dip method; format: functional; outline: as §1

| SMILES | growth inhibition (GI) (Spodoptera litura [1]) | Activity (Spodoptera litura [2]) | inhibition [3] | EC50 (Macrophomina phaseolina) | EC50 (Alternaria porri) | EC50 (Fusarium oxysporum) | Activity (Spodoptera litura [4]) | EC50 (Athelia rolfsii) | mortality (Spodoptera litura [5]) | mortality (Spodoptera litura [6]) | inhibition [7] | mortality (Spodoptera litura [8]) | Activity (Spodoptera litura [9]) |
| --- | --- | --- | --- | --- | --- | --- | --- | --- | --- | --- | --- | --- | --- |
| O=[N+]([O-])c1ccc(C2C3=C(CCCC3=S)Oc3ccc4ccccc4c32)cc1 (centres undefined) | 80% | 10% | 1% | 555 µg/mL (≈ 1430 µM) | 212 µg/mL (≈ 547 µM) | 358 µg/mL (≈ 923 µM) | 20% | 670 µg/mL (≈ 1730 µM) | 0% | 50% | -1% | 70% | – |
| CC1(C)CC(=S)C2=C(C1)Oc1ccc3ccccc3c1C2c1cccs1 (centres undefined) | 35% | 0% | 4% | 590 µg/mL (≈ 1570 µM) | 456 µg/mL (≈ 1210 µM) | 375 µg/mL (≈ 997 µM) | 65% | 457 µg/mL (≈ 1210 µM) | 0% | 15% | -8% | 10% | 20% |
| S=C1CCCC2=C1C(c1ccccc1)c1c(ccc3ccccc13)O2 (centres undefined) | 50% | 0% | 47% | 438 µg/mL (≈ 1280 µM) | 210 µg/mL (≈ 613 µM) | 287 µg/mL (≈ 839 µM) | 50% | 500 µg/mL (≈ 1460 µM) | 10% | 40% | 22% | 30% | 10% |
| CC1(C)CC(=S)C2=C(C1)Oc1ccc3ccccc3c1C2c1ccc2ccccc2c1 (centres undefined) | 30% | 20% | 1% | 244 µg/mL (≈ 580 µM) | 165 µg/mL (≈ 393 µM) | 189 µg/mL (≈ 448 µM) | 70% | 199 µg/mL (≈ 473 µM) | 0% | 0% | 3% | 80% | 10% |
| COc1cc(C2C3=C(CC(C)(C)CC3=S)Oc3ccc4ccccc4c32)ccc1O (centres undefined) | 30% | 0% | -6% | 567 µg/mL (≈ 1360 µM) | 433 µg/mL (≈ 1040 µM) | 438 µg/mL (≈ 1050 µM) | 70% | 670 µg/mL (≈ 1610 µM) | 0% | 10% | 12% | 10% | 20% |
| S=C1CCCC2=C1C(c1ccccc1Br)c1c(ccc3ccccc13)O2 (centres undefined) | 25% | 20% | 1% | 286 µg/mL (≈ 678 µM) | 136 µg/mL (≈ 322 µM) | 148 µg/mL (≈ 352 µM) | 75% | 225 µg/mL (≈ 535 µM) | 50% | 0% | -2% | 90% | 5% |
| CC1(C)C(C=C(Cl)Cl)C1C(=O)OC(C#N)c1cccc(Oc2ccccc2)c1 (stereo not drawn) [ALPHA-CYPERMETHRIN] | – | – | – | – | – | – | – | – | 100% | – | – | – | – |
| COc1ccccc1C1C2=C(CC(C)(C)CC2=S)Oc2ccc3ccccc3c21 (centres undefined) | 60% | 20% | 24% | 484 µg/mL (≈ 1210 µM) | 418 µg/mL (≈ 1040 µM) | 336 µg/mL (≈ 838 µM) | 40% | 324 µg/mL (≈ 810 µM) | 15% | 30% | 6% | 30% | 10% |
| S=C1CCCC2=C1C(c1cccc(Cl)c1)c1c(ccc3ccccc13)O2 (centres undefined) | 60% | 20% | 6% | 380 µg/mL (≈ 1010 µM) | 268 µg/mL (≈ 712 µM) | 320 µg/mL (≈ 850 µM) | 40% | 426 µg/mL (≈ 1130 µM) | 30% | 30% | 2% | 60% | 10% |
| CCCCC(O)(Cn1cncn1)c1ccc(Cl)cc1Cl (centres undefined) [HEXACONAZOLE] | – | – | – | 334 µg/mL (≈ 1060 µM) | 25.5 µg/mL (≈ 81.3 µM) | 20.6 µg/mL (≈ 65.4 µM) | – | 13 µg/mL (≈ 41.2 µM) | – | – | – | – | – |
| Cc1ccc(C2C3=C(CC(C)(C)CC3=S)Oc3ccc4ccccc4c32)cc1 (centres undefined) | 50% | 10% | 33% | 489 µg/mL (≈ 1270 µM) | 385 µg/mL (≈ 1000 µM) | 410 µg/mL (≈ 1070 µM) | 50% | 321 µg/mL (≈ 834 µM) | 10% | 30% | 12% | 20% | 10% |
| COc1ccc(C2C3=C(CC(C)(C)CC3=S)Oc3ccc4ccccc4c32)cc1 (centres undefined) | 40% | 10% | 5% | 478 µg/mL (≈ 1190 µM) | 406 µg/mL (≈ 1010 µM) | 279 µg/mL (≈ 697 µM) | 60% | 365 µg/mL (≈ 912 µM) | 0% | 10% | -4% | 10% | 20% |
| CC1(C)CC(=S)C2=C(C1)Oc1ccc3ccccc3c1C2c1ccc(Cl)cc1 (centres undefined) | 70% | 10% | 35% | 334 µg/mL (≈ 825 µM) | 311 µg/mL (≈ 767 µM) | 245 µg/mL (≈ 606 µM) | 30% | 280 µg/mL (≈ 692 µM) | 30% | 40% | 18% | 40% | 20% |
| CC1(C)CC(=S)C2=C(C1)Oc1ccc3ccccc3c1C2c1ccccc1 (centres undefined) | 75% | 0% | 5% | 570 µg/mL (≈ 1540 µM) | 336 µg/mL (≈ 906 µM) | 326 µg/mL (≈ 879 µM) | 35% | 525 µg/mL (≈ 1420 µM) | 20% | 50% | 5% | 20% | 15% |
| CC1(C)CC(=S)C2=C(C1)Oc1ccc3ccccc3c1C2c1cccc(Br)c1 (centres undefined) | 100% | 50% | 15% | 475 µg/mL (≈ 1060 µM) | 321 µg/mL (≈ 714 µM) | 310 µg/mL (≈ 689 µM) | 0% | 478 µg/mL (≈ 1060 µM) | 30% | 50% | 6% | 10% | – |
| CC1(C)CC(=S)C2=C(C1)Oc1ccc3ccccc3c1C2c1ccc(F)cc1 (centres undefined) | 50% | – | -3% | 345 µg/mL (≈ 888 µM) | 199 µg/mL (≈ 511 µM) | 260 µg/mL (≈ 670 µM) | 50% | 358 µg/mL (≈ 922 µM) | 10% | 0% | 0% | 40% | 0% |
